Entries after “also recorded” stand apart in the source; their conditions may differ. Marks after values point to notes of the source that are not given here.
Legend:
[1] = tested on: glycine levels in the rat cerebrospinal fluid (CSF); assay: Glycine in rat CSF after single oral dose; type: in vivo; conditions: 90 min
Procedure, shortened: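 Male Wistar rats were acclimatised 1 h in the test room, then dosed orally once with vehicle (0.5% Natrosol, 0.01% Tween-80) or 0.2, 0.6 or 2 mg/kg (n = 8 each). After 90 min, CSF was drawn by cisterna magna puncture under anaesthesia and frozen at −70°C. Glycine was quantified by LC-MS/MS. Data are mean ± SEM, compared with vehicle by one-way ANOVA with Dunnett's test.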

[2] = Phase I safety and tolerability; type: in vivo, human
Procedure, shortened: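 In a nonrandomised, open-label phase I study, healthy men received 5, 10, 25 or 50 mg once daily for 14 days, with CSF sampled through a lumbar catheter. Safety was scored as the number of subjects with adverse events and summarised descriptively.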

[3] = Phase I pharmacokinetics in plasma and CSF, multiple dosing over 14 days; type: in vivo, human; conditions: for AUC0–14: after first dose, geometric mean (% gCV); for Tmax / Cmax: male, human, po
Procedure, shortened: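 Healthy males received 5–50 mg orally once daily for 14 days. CSF was collected hourly via lumbar catheter for 14 h after dose 1 and by puncture before the last dose. Plasma was sampled hourly on days 1 and 14, every 24 h on days 2–4 and every 48 h on days 6–12. Drug was measured by validated HPLC-MS/MS with noncompartmental analysis. Steady state was judged from trough plasma concentrations (days 2–14) using pairwise 95% CIs.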

[4] = 5 mg once daily for 14 days (n = 6)
[5] = 10 mg once daily for 14 days (n = 6)
[6] = 25 mg once daily for 14 days (n = 8)
[7] = 50 mg once daily for 14 days (n = 5)
[8] = total on-treatment, all doses (n = 25)

## C[C@@H](Oc1ccc(S(C)(=O)=O)cc1C(=O)N1C[C@@H]2C[C@]2(c2cc(C(F)(F)F)on2)C1)C(F)(F)F [BI 425809]
[1]; 0.2 mg/kg single oral dose, not significant
  Increase of glycine CSF levels relative to vehicle: 30%
[1]; 0.6 mg/kg single oral dose, P < 0.05
  Increase of glycine CSF levels relative to vehicle: 61%
[1]; 2 mg/kg single oral dose, P < 0.01
  Increase of glycine CSF levels relative to vehicle: 78%
[2]; [4]
  Abdominal pain, subjects with AE: 0 n (%)
  Back pain, subjects with AE: 3 (50.0) n (%)
  Catheter site pain, subjects with AE: 1 (16.7) n (%)
  Diarrhea, subjects with AE: 0 n (%)
  Dizziness, subjects with AE: 0 n (%)
  Dry mouth, subjects with AE: 0 n (%)
  Fatigue, subjects with AE: 0 n (%)
  Gingivitis, subjects with AE: 0 n (%)
  Muscle spasms, subjects with AE: 1 (16.7) n (%)
  Musculoskeletal stiffness, subjects with AE: 0 n (%)
  Nasopharyngitis, subjects with AE: 0 n (%)
  Nausea, subjects with AE: 1 (16.7) n (%)
  Neck pain, subjects with AE: 0 n (%)
  Paraesthesia, subjects with AE: 1 (16.7) n (%)
  Procedural headache, subjects with AE: 4 (66.7) n (%)
  Procedural pain, subjects with AE: 0 n (%)
  Somnolence, subjects with AE: 1 (16.7) n (%)
  Tension headache, subjects with AE: 0 n (%)
  Total with AEs (treatment-emergent): 5 (83.3) n (%)
  Upper abdominal pain, subjects with AE: 0 n (%)
  Vomiting, subjects with AE: 1 (16.7) n (%)
  Wound, subjects with AE: 0 n (%)
[2]; [5]
  Abdominal pain, subjects with AE: 0 n (%)
  Back pain, subjects with AE: 0 n (%)
  Catheter site pain, subjects with AE: 0 n (%)
  Diarrhea, subjects with AE: 0 n (%)
  Dizziness, subjects with AE: 1 (16.7) n (%)
  Dry mouth, subjects with AE: 0 n (%)
  Fatigue, subjects with AE: 0 n (%)
  Gingivitis, subjects with AE: 1 (16.7) n (%)
  Muscle spasms, subjects with AE: 0 n (%)
  Musculoskeletal stiffness, subjects with AE: 0 n (%)
  Nasopharyngitis, subjects with AE: 0 n (%)
  Nausea, subjects with AE: 2 (33.3) n (%)
  Neck pain, subjects with AE: 1 (16.7) n (%)
  Paraesthesia, subjects with AE: 0 n (%)
  Procedural headache, subjects with AE: 4 (66.7) n (%)
  Procedural pain, subjects with AE: 0 n (%)
  Somnolence, subjects with AE: 0 n (%)
  Tension headache, subjects with AE: 0 n (%)
  Total with AEs (treatment-emergent): 5 (83.3) n (%)
  Upper abdominal pain, subjects with AE: 0 n (%)
  Vomiting, subjects with AE: 1 (16.7) n (%)
  Wound, subjects with AE: 1 (16.7) n (%)
[2]; [6]
  Abdominal pain, subjects with AE: 1 (12.5) n (%)
  Back pain, subjects with AE: 4 (50.0) n (%)
  Catheter site pain, subjects with AE: 0 n (%)
  Diarrhea, subjects with AE: 1 (12.5) n (%)
  Dizziness, subjects with AE: 1 (12.5) n (%)
  Dry mouth, subjects with AE: 1 (12.5) n (%)
  Fatigue, subjects with AE: 1 (12.5) n (%)
  Gingivitis, subjects with AE: 0 n (%)
  Muscle spasms, subjects with AE: 0 n (%)
  Musculoskeletal stiffness, subjects with AE: 1 (12.5) n (%)
  Nasopharyngitis, subjects with AE: 0 n (%)
  Nausea, subjects with AE: 2 (25.0) n (%)
  Neck pain, subjects with AE: 1 (12.5) n (%)
  Paraesthesia, subjects with AE: 0 n (%)
  Procedural headache, subjects with AE: 5 (62.5) n (%)
  Procedural pain, subjects with AE: 1 (12.5) n (%)
  Somnolence, subjects with AE: 0 n (%)
  Tension headache, subjects with AE: 1 (12.5) n (%)
  Total with AEs (treatment-emergent): 8 (100.0) n (%)
  Upper abdominal pain, subjects with AE: 1 (12.5) n (%)
  Vomiting, subjects with AE: 2 (25.0) n (%)
  Wound, subjects with AE: 0 n (%)
[2]; [7]
  Abdominal pain, subjects with AE: 0 n (%)
  Back pain, subjects with AE: 1 (20.0) n (%)
  Catheter site pain, subjects with AE: 0 n (%)
  Diarrhea, subjects with AE: 0 n (%)
  Dizziness, subjects with AE: 0 n (%)
  Dry mouth, subjects with AE: 0 n (%)
  Fatigue, subjects with AE: 1 (20.0) n (%)
  Gingivitis, subjects with AE: 0 n (%)
  Muscle spasms, subjects with AE: 0 n (%)
  Musculoskeletal stiffness, subjects with AE: 0 n (%)
  Nasopharyngitis, subjects with AE: 1 (20.0) n (%)
  Nausea, subjects with AE: 0 n (%)
  Neck pain, subjects with AE: 1 (20.0) n (%)
  Paraesthesia, subjects with AE: 0 n (%)
  Procedural headache, subjects with AE: 3 (60.0) n (%)
  Procedural pain, subjects with AE: 0 n (%)
  Somnolence, subjects with AE: 0 n (%)
  Tension headache, subjects with AE: 0 n (%)
  Total with AEs (treatment-emergent): 4 (80.0) n (%)
  Upper abdominal pain, subjects with AE: 0 n (%)
  Vomiting, subjects with AE: 0 n (%)
  Wound, subjects with AE: 0 n (%)
[2]; healthy male volunteers, 5 to 50 mg for 14 days
  AEs of special interest, deaths, serious AEs on-treatment: no protocol‐specified AEs of special interest, deaths, or other serious AEs reported
[2]; healthy male volunteers, multiple oral doses 5 to 50 mg for 14 days
  Safety and tolerability (in words): safe and well tolerated; also recorded: generally well tolerated; also recorded: well tolerated, with no indication of safety concerns
[2]; of the 25 subjects treated (8 subjects)
  Subjects reporting back pain: 32.0%
[2]; of the 25 subjects treated (16 subjects)
  Subjects reporting procedural headache: 64.0%
[2]; of the 25 subjects treated (22 subjects)
  Subjects reporting at least one treatment-emergent AE: 88.0%
[2]; [8]
  Abdominal pain, subjects with AE: 1 (4.0) n (%)
  Back pain, subjects with AE: 8 (32.0) n (%)
  Catheter site pain, subjects with AE: 1 (4.0) n (%)
  Diarrhea, subjects with AE: 1 (4.0) n (%)
  Dizziness, subjects with AE: 2 (8.0) n (%)
  Dry mouth, subjects with AE: 1 (4.0) n (%)
  Fatigue, subjects with AE: 2 (8.0) n (%)
  Gingivitis, subjects with AE: 1 (4.0) n (%)
  Muscle spasms, subjects with AE: 1 (4.0) n (%)
  Musculoskeletal stiffness, subjects with AE: 1 (4.0) n (%)
  Nasopharyngitis, subjects with AE: 1 (4.0) n (%)
  Nausea, subjects with AE: 5 (20.0) n (%)
  Neck pain, subjects with AE: 3 (12.0) n (%)
  Paraesthesia, subjects with AE: 1 (4.0) n (%)
  Procedural headache, subjects with AE: 16 (64.0) n (%)
  Procedural pain, subjects with AE: 1 (4.0) n (%)
  Somnolence, subjects with AE: 1 (4.0) n (%)
  Tension headache, subjects with AE: 1 (4.0) n (%)
  Total with AEs (treatment-emergent): 22 (88.0) n (%)
  Upper abdominal pain, subjects with AE: 1 (4.0) n (%)
  Vomiting, subjects with AE: 4 (16.0) n (%)
  Wound, subjects with AE: 1 (4.0) n (%)
[2]; two subjects of 25 (5-mg and 10-mg dose groups), AEs not considered drug-related
  Subjects who discontinued due to AEs: 8.0%
[3]; CSF, 5 mg oral, n = 6
  AUC0–14: 0.0299 µM·h
[3]; CSF, 10 mg oral, n = 6
  AUC0–14: 0.0598 µM·h
[3]; CSF, 25 mg oral, n = 6
  AUC0–14: 124.0 (27.2) ^e nM
[3]; CSF, 50 mg oral, n = 5
  AUC0–14: 0.26 µM·h
[3]; healthy volunteers, once daily dosing, trough plasma concentrations
  Steady state achieved by: ≤ 6 days
[3]; CSF
  Tmax: 5 to 8 h
[3]; CSF, 5 mg
  Cmax: 2.9 nM
  Tmax: 8 h
[3]; CSF, 10 mg
  Cmax: 5.6 nM
  Tmax: 5.5 h
[3]; CSF, 25 mg
  Cmax: 12.2 nM
  Tmax: 6.1 h
[3]; CSF, 50 mg
  Cmax: 25 nM
  Tmax: 8.1 h
[3]; plasma
  Tmax: 3 to 5 h
[3]; plasma, 5 mg
  Cmax: 42.3 nM
  Tmax: 5 h
[3]; plasma, 10 mg
  Cmax: 85.6 nM
  Tmax: 4.5 h
[3]; plasma, 25 mg
  Cmax: 176 nM
  Tmax: 3 h
[3]; plasma, 50 mg
  Cmax: 328 nM
  Tmax: 5 h
[3]; plasma, 5 mg oral, n = 6
  AUC0–14: 0.421 µM·h
[3]; plasma, 10 mg oral, n = 6
  AUC0–14: 0.829 µM·h
[3]; plasma, 25 mg oral, n = 7
  AUC0–14: 1,840 (24.2) ^d nM
[3]; plasma, 50 mg oral, n = 5
  AUC0–14: 3.3 µM·h

From paper PMC6226115 (Clinical and Translational Science, 2018)
